# Measured values as given in ChEMBL document CHEMBL4321820, “Identification and Optimization of Mechanism-Based Fluoroallylamine Inhibitors of Lysyl Oxidase-like 2/3” (J Med Chem, 2019).
# What was measured:
# [1] = biological target: T1, Amine oxidase [flavin-containing] A (Homo sapiens, UniProt P21397); test: Inhibition of recombinant human MAOA expressed in baculovirus infected in BTI cells using tyramine as substrate preincubated with enzyme for 30 mins followed by substrate addition and measured every 2.5 mins for 30 mins by Amplex-Red oxidation assay
# T1 sequence (P21397 whole entry): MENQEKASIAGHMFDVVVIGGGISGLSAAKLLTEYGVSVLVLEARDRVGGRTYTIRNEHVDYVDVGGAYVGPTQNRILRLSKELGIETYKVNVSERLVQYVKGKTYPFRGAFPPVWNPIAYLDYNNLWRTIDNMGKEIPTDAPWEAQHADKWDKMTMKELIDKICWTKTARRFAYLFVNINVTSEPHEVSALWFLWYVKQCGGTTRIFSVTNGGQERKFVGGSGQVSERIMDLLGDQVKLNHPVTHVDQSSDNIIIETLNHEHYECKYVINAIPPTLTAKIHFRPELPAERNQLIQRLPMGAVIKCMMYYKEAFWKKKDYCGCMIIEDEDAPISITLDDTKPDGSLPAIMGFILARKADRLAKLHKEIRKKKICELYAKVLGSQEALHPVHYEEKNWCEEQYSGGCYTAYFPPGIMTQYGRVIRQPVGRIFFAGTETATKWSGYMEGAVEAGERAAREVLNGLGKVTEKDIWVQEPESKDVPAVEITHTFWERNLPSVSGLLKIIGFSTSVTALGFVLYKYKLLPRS
# [2] = biological target: T2, Amine oxidase [flavin-containing] B (Homo sapiens, UniProt P27338); test: Inhibition of recombinant human MAOB expressed in baculovirus infected in BTI cells using benzylamine as substrate preincubated with enzyme for 30 mins followed by substrate addition and measured every 2.5 mins for 30 mins by Amplex-Red oxidation assay
# T2 sequence (P27338 whole entry): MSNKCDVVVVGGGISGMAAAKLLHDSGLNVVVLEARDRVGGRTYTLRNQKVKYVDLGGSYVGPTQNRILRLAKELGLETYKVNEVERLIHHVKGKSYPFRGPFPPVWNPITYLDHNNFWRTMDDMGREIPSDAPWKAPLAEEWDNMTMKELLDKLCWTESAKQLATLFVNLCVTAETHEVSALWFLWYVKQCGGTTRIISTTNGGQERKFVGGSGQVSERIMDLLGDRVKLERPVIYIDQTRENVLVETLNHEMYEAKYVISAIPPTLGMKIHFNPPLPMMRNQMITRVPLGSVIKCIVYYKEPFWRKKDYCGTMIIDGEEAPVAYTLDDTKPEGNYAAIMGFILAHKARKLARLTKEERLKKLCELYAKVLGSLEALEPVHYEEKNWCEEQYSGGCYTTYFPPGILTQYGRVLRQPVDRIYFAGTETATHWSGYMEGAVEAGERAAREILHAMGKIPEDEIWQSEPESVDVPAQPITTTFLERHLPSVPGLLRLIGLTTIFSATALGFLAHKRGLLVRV
# [3] = biological target: T3, Amine oxidase [copper-containing] 3 (Homo sapiens, UniProt Q16853); test: Inhibition of recombinant human SSAO using benzylamine as substrate preincubated with enzyme for 30 mins followed by substrate addition and measured every 2.5 mins for 30 mins by Amplex-Red oxidation assay
# T3 sequence (Q16853 whole entry): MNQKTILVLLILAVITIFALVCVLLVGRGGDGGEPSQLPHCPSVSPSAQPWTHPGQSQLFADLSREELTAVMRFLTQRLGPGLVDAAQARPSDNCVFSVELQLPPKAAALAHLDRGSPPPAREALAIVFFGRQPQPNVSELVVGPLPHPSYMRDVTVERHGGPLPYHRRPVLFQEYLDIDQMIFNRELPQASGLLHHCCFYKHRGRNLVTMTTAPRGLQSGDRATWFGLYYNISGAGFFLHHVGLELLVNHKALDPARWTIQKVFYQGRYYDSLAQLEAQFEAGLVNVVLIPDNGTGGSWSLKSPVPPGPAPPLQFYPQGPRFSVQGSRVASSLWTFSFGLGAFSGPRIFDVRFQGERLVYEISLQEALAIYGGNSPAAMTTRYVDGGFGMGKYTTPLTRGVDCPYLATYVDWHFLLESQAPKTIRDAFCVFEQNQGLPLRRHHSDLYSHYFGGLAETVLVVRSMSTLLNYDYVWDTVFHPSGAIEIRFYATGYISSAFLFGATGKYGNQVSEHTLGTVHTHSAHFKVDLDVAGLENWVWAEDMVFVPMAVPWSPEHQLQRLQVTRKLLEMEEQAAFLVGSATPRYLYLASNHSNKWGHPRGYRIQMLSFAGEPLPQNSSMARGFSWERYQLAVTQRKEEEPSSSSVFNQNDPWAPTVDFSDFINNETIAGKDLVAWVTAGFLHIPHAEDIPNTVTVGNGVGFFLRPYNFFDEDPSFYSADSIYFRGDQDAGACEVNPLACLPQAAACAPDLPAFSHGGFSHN
# Lysyl oxidase homolog 3 = biological target: T4, Lysyl oxidase homolog 3 (Homo sapiens, UniProt P58215); test: Inhibition of recombinant C-terminal His-tagged human LOXL3 (1 to 753 residues) expressed in CHO cells using putrescine as substrate preincubated with enzyme for 30 mins followed by substrate addition and measured every 2.5 mins for 30 mins by Amplex-Red oxidation assay
# T4 sequence (P58215 whole entry): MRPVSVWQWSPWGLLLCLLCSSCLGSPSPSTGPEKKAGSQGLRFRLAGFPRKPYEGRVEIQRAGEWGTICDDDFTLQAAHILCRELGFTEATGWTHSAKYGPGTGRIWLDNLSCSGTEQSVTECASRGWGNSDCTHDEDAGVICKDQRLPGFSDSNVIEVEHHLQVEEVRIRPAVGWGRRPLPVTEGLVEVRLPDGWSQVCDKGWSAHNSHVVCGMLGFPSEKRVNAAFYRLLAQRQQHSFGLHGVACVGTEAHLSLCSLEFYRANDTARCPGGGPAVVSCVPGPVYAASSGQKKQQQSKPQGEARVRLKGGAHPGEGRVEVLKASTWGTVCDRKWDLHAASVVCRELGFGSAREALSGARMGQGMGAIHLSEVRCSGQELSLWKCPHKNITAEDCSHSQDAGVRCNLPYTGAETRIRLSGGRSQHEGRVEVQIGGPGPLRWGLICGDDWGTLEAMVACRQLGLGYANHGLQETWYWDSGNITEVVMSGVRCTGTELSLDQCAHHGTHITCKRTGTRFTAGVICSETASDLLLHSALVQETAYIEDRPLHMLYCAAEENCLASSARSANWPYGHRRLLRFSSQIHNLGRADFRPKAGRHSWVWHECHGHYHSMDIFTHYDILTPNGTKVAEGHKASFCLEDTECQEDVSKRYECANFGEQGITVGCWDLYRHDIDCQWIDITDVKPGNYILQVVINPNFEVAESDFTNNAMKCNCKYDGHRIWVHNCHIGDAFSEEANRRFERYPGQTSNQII
# Outline: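 Recombinant human LOXL3 or LOXL4 preincubated 30 min at 37 °C with compound in 1.2 M urea/50 mM borate pH 8.2, then Amplex Red (120 µM)/HRP (1.5 U/mL) with 2 mM putrescine; fluorescence read every 2.5 min for 30 min.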
# [4] = Protein binding in rat plasma; assay type: ADME, cell-free; settings: read-out: PPB (converted)
# [5] = Oral bioavailability in mouse; assay type: ADME, organism-based; settings: in vivo
IC50 ([1]; read-out: pIC50 (converted)),IC50 ([2]; read-out: pIC50 (converted)),IC50 ([3]; read-out: pIC50 (converted)),IC50 ([1]; read-out: IC50),IC50 ([2]; read-out: IC50),IC50 ([3]; read-out: IC50),IC50 (Lysyl oxidase homolog 3),fraction unbound [4],bioavailability [5],SMILES
> 31.6 µM,> 31.6 µM,7.94 µM,,,,,,,Cc1c(-c2cccc(S(=O)(=O)N(C)C)c2)c2ccccc2n1C/C(F)=C/CN.Cl
,,,> 30 µM,> 30 µM,> 30 µM,0.016 µM,0.12,< 1%,Cc1c(-c2cccc(S(=O)(=O)N(C)C)c2)c2cc(C(=O)O)ccc2n1C/C(F)=C/CN.Cl
